Results on 1 compound are retold here after ChEMBL document CHEMBL1131235, “(R)-(+)-2-[[[3-(Morpholinomethyl)-2H-chromen-8-yl]oxy]methyl] morpholine methanesulfonate: a new selective rat 5-hydroxytryptamine1B receptor antagonist” (J Med Chem, 1998).

Values joined by “and” are separate entries in the source; they are usually repeats but may differ in a detail not shown here. Identical values can stand only once. Where only a bound is given, the exact number is not on record here.

The species named for experiment [1] is Rattus norvegicus. The experiment in a line: Effect on 5-HIAA/5-HT turnover in Hippocampus of rat brain, expressed as percent of control. The class given is functional. Put shortly:
(§1)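 Rats received compound 20 mg/kg sc or saline 30 min before NSD 1015 (3-hydroxybenzylhydrazine dihydrochloride), 100 mg/kg sc. They were killed 30 min later. Hypothalamus, hippocampus, frontal cortex and striatum were dissected, frozen on dry ice and stored at -70 °C. 5-HTP, 5-HT and 5-HIAA were measured by HPLC and expressed as % of saline control.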

Experiment [2] can be described thus: Potentiation of K+ stimulated release of [3H]5-HT from brain slices at a concentration of 0 nM. (activity expressed as ratio of S2 (second stimulation)/S1(first stimulation)). Type of experiment: functional, Rattus norvegicus.
Experiment [3] is filed under the species Rattus norvegicus. In words: Percent control of the stimulation ratio S2 (second stimulation)/S1(first stimulation) at a concentration of 100 nM. (P<0.05). Type of experiment: functional.
Experiment [4] is filed under the species Rattus norvegicus. In words: Effect on 5-HIAA/5-HT turnover in Striatum of rat brain, expressed as percent of control. The class given is functional. In short, it runs like this:
as §1

For experiment [5], the species on record is Rattus norvegicus. The experiment in a line: Effect on 5-HTP turnover in hypothalamus of rat brain, expressed as percent of control. Type of experiment: functional. In short, it runs like this:
as §1

A short description of experiment [6]: Effect on 5-HIAA/5-HT turnover in Frontal cortex of rat brain, expressed as percent of control. Type of experiment: functional. Put shortly:
as §1

Experiment [7] in a line: Effect on 5-HTP turnover in Frontal cortex of rat brain, expressed as percent of control. The class given is functional. Put shortly:
as §1

Experiment [8] concerns the target 5-hydroxytryptamine receptor 7 (Rattus norvegicus, UniProt P32305). The experiment in a line: Binding affinity against 5-hydroxytryptamine 7 receptor using from CHO cell membranes [3H]5-HT as the radioligand. Put shortly: (§2)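 Binding by the Johansson et al. method. 5-HT2A used [3H]ketanserin and 5-HT2C used [3H]mesulergine, both on rat cortex. 5-HT6 and 5-HT7 used [3H]-5-HT on CHO cell membranes expressing the rat receptors.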

The species entered for experiment [9] is Rattus norvegicus. The experiment in a line: Effect on 5-HTP turnover in Hippocampus of rat brain, expressed as percent of control. Type of experiment: functional. Put shortly: as §1
Experiment [10] is described as follows: Potentiation of K+ stimulated release of [3H]-5-HT from brain slices at a concentration of 10 nM. (activity expressed as ratio of S2 (second stimulation)/S1(first stimulation)). Type of experiment: functional, Rattus norvegicus. Put shortly:
(§3)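 Rat occipital cortex slices (0.3 × 0.3 mm) preloaded with [3H]-5-HT, superfused at 0.4 mL/min with oxygenated Krebs-Henseleit pH 7.4 containing 2.5 μM citalopram. Two 4-min 25 mM KCl pulses at 62 and 98 min, compound present for 72 min spanning S2. Fractional release counted by liquid scintillation. S2/S1 ratio reported, also as % of control; n=3–8.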

For experiment [11], the species on record is Rattus norvegicus. The experiment in a line: Percent control of the stimulation ratio S2 (second stimulation)/S1(first stimulation) at a concentration of 1000 nM. (p<0.05). The class given is functional.
Experiment [12] is described as follows: Antagonism of the induced potentiation of K+ stimulated [3H]5-HT release from brain slices with 5-HT (1000 nM) at a concentration of 1000 nM. Type of experiment: functional, Rattus norvegicus. Put shortly: (§4)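 Rat occipital cortex slices (0.3 × 0.3 mm) were preloaded with [3H]-5-HT and superfused at 0.4 mL/min with oxygenated Krebs-Henseleit buffer, pH 7.4, containing 2.5 μM citalopram. After a 50 min wash, 4-min fractions were collected. 25 mM KCl was applied for 4 min at 62 min and again at 98 min. Test compound and 5-HT were given together in the same solution for 72 min. Fraction and slice radioactivity were counted by liquid scintillation. S2/S1 was expressed as % of control; Dunnett's t-test after ANOVA.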

Experiment [13] concerns the target Muscarinic acetylcholine receptor M3 (Rattus norvegicus, UniProt P08483). In words: Binding affinity against Muscarinic acetylcholine receptor using [3H]QNB as the radioligand.
For experiment [14], the species on record is Rattus norvegicus. In words: Effect on 5-HTP turnover in Striatum of rat brain, expressed as percent of control. Type of experiment: functional. In short, it runs like this:
as §1

For experiment [15], the target named is 5-hydroxytryptamine receptor 6 (Rattus norvegicus, UniProt P31388). In words: Binding affinity against 5-hydroxytryptamine 6 receptor from CHO cell membranes using [3H]5-HT as the radioligand. In short, it runs like this: as §2
Chain of 5-hydroxytryptamine receptor 6 (P31388 whole entry): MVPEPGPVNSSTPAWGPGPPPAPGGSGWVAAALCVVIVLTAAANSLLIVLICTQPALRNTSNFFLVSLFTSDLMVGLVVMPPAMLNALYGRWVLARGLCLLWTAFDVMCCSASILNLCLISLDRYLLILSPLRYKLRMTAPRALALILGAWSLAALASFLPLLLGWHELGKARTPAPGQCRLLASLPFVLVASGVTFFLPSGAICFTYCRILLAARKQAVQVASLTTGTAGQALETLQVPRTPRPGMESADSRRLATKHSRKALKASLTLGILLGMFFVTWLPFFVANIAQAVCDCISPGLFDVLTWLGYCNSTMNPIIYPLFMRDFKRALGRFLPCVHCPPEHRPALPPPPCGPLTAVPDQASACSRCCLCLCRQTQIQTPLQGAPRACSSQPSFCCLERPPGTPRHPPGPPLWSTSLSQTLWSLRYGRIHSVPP
For experiment [16], the system named is Rattus norvegicus. In words: Effect on the wet dog shake response(WDS) in rats after 10 determinations at a dose of 3 mg/kg, sc pretreated with saline. Type of experiment: functional. The note with it: route subcutaneous. In short, it runs like this: (§5)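 Rats were pretreated with pCPA 200 mg/kg ip or saline at 72 and 48 h before compound, 3 mg/kg sc. Wet dog shakes (whole-body and head shakes) were counted from 5 to 65 min after injection. Groups of 8-10 rats were compared with saline-treated rats (n = 30), Dunnett's t-test after ANOVA.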

Experiment [17] is described as follows: Antagonism of the induced potentiation of K+ stimulated [3H]5-HT release from brain slices with 5-HT (1000 nM) at a concentration of 1000nM, expressed as percent of control. Type of experiment: functional, Rattus norvegicus. Further details: scale not given: the % may be the effect or the level left. Put shortly:
(§6)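 Superfused rat occipital cortex slices (0.3 × 0.3 mm) preloaded with [3H]-5-HT; Krebs-Henseleit pH 7.4 with 2.5 μM citalopram, 0.4 mL/min. Two 4-min 25 mM KCl pulses (62 and 98 min). Compound and 5-HT were given in the same solution. Fractions and slices were counted by scintillation. S2/S1 is expressed as % of control.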

Experiment [18] in a line: Potentiation of K+ stimulated release of [3H]5-HT from brain slices at a concentration of 1000 nM. (activity expressed as ratio of S2 (second stimulation)/S1(first stimulation)). Type of experiment: functional, Rattus norvegicus. Put shortly: as §3
Experiment [19] is described as follows: Antagonism of the induced potentiation of K+ stimulated [3H]5-HT release from brain slices with 5-HT (100 nM) at a concentration of 1000 nM. The class given is functional, Rattus norvegicus. In short, it runs like this: as §4
Experiment [20] relates to Rattus norvegicus. In words: Effect on the wet dog shake response(WDS) in rats after 9 determinations at a dose of 3mg/kg, sc pretreated with 200 mg/kg ip of pCPA. As to conditions: route subcutaneous. Type of experiment: functional. In short, it runs like this: as §5
Experiment [21] in a line: Potentiation of K+ stimulated release of [3H]5-HT from brain slices at a concentration of 100 nM. (activity expressed as ratio of S2 (second stimulation)/S1(first stimulation)). Type of experiment: functional, Rattus norvegicus. In short, it runs like this: as §3
Experiment [22] is filed under the species Rattus norvegicus. The experiment in a line: Percent control of the stimulation ratio S2 (second stimulation)/S1(first stimulation) at a concentration of 10 nM. (P>0.05). The class given is functional.
For experiment [23], the species on record is Rattus norvegicus. In words: Effect on 5-HIAA/5-HT turnover in Hyphalamus of rat brain, expressed as percent of control. The class given is functional. Put shortly: as §1
Experiment [24] can be described thus: Antagonism of the induced potentiation of K+ stimulated [3H]-5-HT release from brain slices with 5-HT (100 nM) at a concentration of 1000 nM, expressed as percent of control. Type of experiment: functional, Rattus norvegicus. On the set-up: scale not given: the % may be the effect or the level left. Put shortly: as §6

Chain of Muscarinic acetylcholine receptor M3 (P08483 whole entry): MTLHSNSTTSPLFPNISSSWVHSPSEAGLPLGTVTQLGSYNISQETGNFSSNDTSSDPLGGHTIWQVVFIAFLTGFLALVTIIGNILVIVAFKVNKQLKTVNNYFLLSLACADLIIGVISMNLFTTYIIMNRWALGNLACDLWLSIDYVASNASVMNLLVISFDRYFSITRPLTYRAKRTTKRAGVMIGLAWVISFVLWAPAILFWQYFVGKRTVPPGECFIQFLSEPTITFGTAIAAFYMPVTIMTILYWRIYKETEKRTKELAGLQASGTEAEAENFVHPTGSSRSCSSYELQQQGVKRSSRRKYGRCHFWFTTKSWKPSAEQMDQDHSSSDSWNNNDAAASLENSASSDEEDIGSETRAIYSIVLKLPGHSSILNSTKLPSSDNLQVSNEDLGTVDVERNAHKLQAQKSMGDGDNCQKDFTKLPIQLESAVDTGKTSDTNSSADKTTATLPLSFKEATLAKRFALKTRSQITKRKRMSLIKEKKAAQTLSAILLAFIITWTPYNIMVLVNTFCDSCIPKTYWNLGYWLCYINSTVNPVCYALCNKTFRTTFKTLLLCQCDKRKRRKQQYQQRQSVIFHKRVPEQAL
Chain of 5-hydroxytryptamine receptor 7 (P32305 whole entry): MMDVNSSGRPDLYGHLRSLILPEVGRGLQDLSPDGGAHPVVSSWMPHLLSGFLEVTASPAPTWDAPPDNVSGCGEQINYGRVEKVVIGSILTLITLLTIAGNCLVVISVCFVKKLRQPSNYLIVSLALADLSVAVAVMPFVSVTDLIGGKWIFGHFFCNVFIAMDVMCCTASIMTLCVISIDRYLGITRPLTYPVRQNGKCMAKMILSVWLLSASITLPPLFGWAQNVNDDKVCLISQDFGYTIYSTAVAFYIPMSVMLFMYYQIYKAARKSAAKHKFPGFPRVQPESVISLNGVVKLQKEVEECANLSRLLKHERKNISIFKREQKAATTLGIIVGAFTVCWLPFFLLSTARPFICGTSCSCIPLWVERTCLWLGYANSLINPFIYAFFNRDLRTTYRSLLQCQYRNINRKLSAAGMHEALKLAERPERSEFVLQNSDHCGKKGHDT

As for `C1=C(CN2CCOCC2)COc2c1cccc2OC[C@H]1CNCCO1.CS(=O)(=O)O`, the Activity came to 142% in the experiment filed under Rattus norvegicus [1]; 145% in the experiment filed under Rattus norvegicus [4]; 140% in the experiment filed under Rattus norvegicus [5]; 161% in experiment [6]; 142% in [7]; 148% in the experiment listed under Rattus norvegicus [9]. For the same compound, the Activity was 142% in the experiment listed under Rattus norvegicus [14]; 149% and 107% in experiment [17]; 166% in the experiment filed under Rattus norvegicus [23]; 149% and 161% in experiment [24]. Moreover, the Potentiation in [2] is 0.99; in experiment [10], 1.11; in experiment [18] it was 1.44; in experiment [21], 1.23. Further, the Control turned out to be 131% in the experiment listed under Rattus norvegicus [3], 153% in the experiment filed under Rattus norvegicus [11] and 115% in the experiment filed under Rattus norvegicus [22]. Also, the Ki – broadly, the equilibrium dissociation constant of an inhibitor or competing ligand from its target – in experiment [8] was over 3000 nM; in experiment [13] it was over 1000 nM; in experiment [15], over 3000 nM. In addition, the Ratio of stimulation in experiment [12] is 1.12 and 0.8; in experiment [19], 1.28 and 1.39. The “No. of WDS/60 min” value in the experiment on Rattus norvegicus [16] is reported as 17; in the experiment with Rattus norvegicus [20], 9.2.
